# Experimental data: ChEMBL document CHEMBL1132378, “Allosteric modulation of the adenosine A(1) receptor. Synthesis and biological evaluation of novel 2-amino-3-benzoylthiophenes as allosteric enhancers of agonist binding” (J Med Chem, 1999)
# How the values were obtained:
# [1] = molecular target: T1, Adenosine receptor A1 (Rattus norvegicus) (UniProt P25099); experiment: Enhancing activity at 10 uM PD 81,723 (100%) at Adenosine A1 receptor in rat brain cortex membranes; assay type: cell membranes
# T1 sequence (whole entry): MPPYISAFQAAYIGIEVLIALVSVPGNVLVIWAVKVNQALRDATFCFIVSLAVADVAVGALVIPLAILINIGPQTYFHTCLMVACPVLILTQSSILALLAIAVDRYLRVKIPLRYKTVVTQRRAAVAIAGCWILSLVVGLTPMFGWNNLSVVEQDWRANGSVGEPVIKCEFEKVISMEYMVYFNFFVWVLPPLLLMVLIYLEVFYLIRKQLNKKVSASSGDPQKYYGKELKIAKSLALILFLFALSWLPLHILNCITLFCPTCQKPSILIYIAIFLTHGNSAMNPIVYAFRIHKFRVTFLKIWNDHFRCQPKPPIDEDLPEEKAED
# Procedure, shortened: (§1)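 Rat brain cortex membranes (ADA-treated, 2 U/mL at 37 °C) preincubated 2.5 h with 0.5 nM [3H]CCPA. Dissociation then started with 100 μM CPA, with or without 10 μM test compound. Bound [3H]CCPA measured after 1 h.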
# [2] = molecular target: T1, Adenosine receptor A1 (Rattus norvegicus); experiment: Antagonistic activity expressed as percent displacement of 0.4 nM of [3H]DPCPX from adenosine A1 receptors in rat brain cortex membranes at 10 uM; assay type: functional, cell membranes; conditions: Membrane
# Procedure, shortened: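 Rat brain cortex membranes (ADA-treated, 2 U/mL at 37 °C before storage; 30 μg/mL) incubated 1 h at 25 °C in 50 mM Tris/HCl pH 7.4 with 0.4 nM [3H]DPCPX and 10 μM compound. Nonspecific binding defined by 10 μM CPA. Result is percent displacement of radioligand; n = 3–5.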
# Adenosine receptor A1 = molecular target: T2, Adenosine receptor A1 (Rattus norvegicus, UniProt P25099); experiment: Enhanced 0.5 nM [3H]CCPA dissociation from adenosine A1 receptor of rat brain cortex membranes compared to 100 uM CPA
# T2 sequence (P25099 whole entry): T1 sequence (whole entry)
# Procedure, shortened: as §1, with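 “h. Percent decrease in dissociation scaled between control (0%) and 10 μM PD 81,723 as reference (100%); n = 3.” for “h.”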
SMILES,Enhancement [1],Antagonism [2],EC50 (Adenosine receptor A1)
COC(=O)c1ccc(C(=O)c2c(N)sc3c2CCCC3)cc1,43.9%,28.9%,–
Nc1sc2c(c1C(=O)c1ccccc1)CCN(Cc1ccccc1)C2,52.8%,67.1%,–
Nc1sc2c(c1C(=O)c1ccccc1)CCCC2,47.2%,34.7%,–
Nc1sc2c(c1C(=O)c1ccc(Cl)cc1)CCN(Cc1ccc(Cl)c(Cl)c1)C2,106%,45.7%,32 µM
Nc1sc2c(c1C(=O)c1ccc(Br)cc1)CCCC2,128%,41.6%,16.4 µM
Nc1sc2c(c1C(=O)c1ccccc1)CCN(Cc1cccc(Cl)c1)C2,106%,80.1%,15.1 µM
Nc1sc2c(c1C(=O)c1ccccc1)CCN(Cc1ccc(Cl)cc1)C2,69%,52.2%,–
Nc1sc2c(c1C(=O)c1ccc([N+](=O)[O-])cc1)CCCC2,33.9%,19.5%,–
Nc1sc2c(c1C(=O)c1cccc(C(F)(F)F)c1)CCCC2,122%,32.2%,6 µM
Nc1sc2c(c1C(=O)c1ccc(Cl)c(Cl)c1)CCCC2,151%,34.7%,6.2 µM
Nc1sc2c(c1C(=O)c1cccc(Cl)c1)CCCC2,92.7%,50.6%,10.5 µM
Nc1sc2c(c1C(=O)c1ccc(I)cc1)CCCC2,155%,64.4%,4.5 µM
Nc1sc2c(c1C(=O)c1ccc(C(F)(F)F)cc1)CCCC2,131%,56.7%,4.7 µM
Nc1sc2c(c1C(=O)c1ccccc1)CCN(C(=O)c1ccccc1)C2,13.8%,71.8%,–
Nc1sc2c(c1C(=O)c1ccccc1)CCN(Cc1ccc(Cl)c(Cl)c1)C2,57%,4%,–
Nc1sc2c(c1C(=O)c1ccc(Cl)c(Cl)c1)CCN(Cc1ccccc1)C2,174%,51%,9.2 µM
Nc1sc2c(c1C(=O)c1ccc(C(=O)O)cc1)CCCC2,28.6%,–,–
Nc1sc2c(c1C(=O)c1cccc(I)c1)CCCC2,113%,65.8%,–
Nc1sc2c(c1C(=O)c1ccccc1Cl)CCCC2,72.5%,35.1%,–

# The remaining lines, values ahead:
Enhancement [1],Antagonism [2],EC50 (Adenosine receptor A1),SMILES
112%,5.4%,–,CCc1c(C)sc(N)c1C(=O)c1cccc(C(F)(F)F)c1
132%,60.9%,11.3 µM,Nc1sc2c(c1C(=O)c1ccc(Cl)cc1)CCN(Cc1ccccc1)C2
100%,39.5%,14.7 µM,Cc1sc(N)c(C(=O)c2cccc(C(F)(F)F)c2)c1C
123%,39.9%,6.8 µM,Nc1sc2c(c1C(=O)c1ccc(Cl)cc1)CCCC2 [T-62]
137%,30.3%,34.9 µM,Cc1ccc(C(=O)c2c(N)sc3c2CCCC3)cc1
80.3%,18.7%,–,Cc1sc(N)c(C(=O)c2cccc(Cl)c2)c1C
93.5%,41%,–,Cc1sc(N)c(C(=O)c2ccc(Cl)cc2)c1C
97.2%,19.8%,–,CCc1c(C)sc(N)c1C(=O)c1ccc(Cl)cc1
8%,13.9%,–,Cc1sc(N)c(C(=O)c2ccccc2)c1C
31.4%,12.6%,–,CCc1c(C)sc(N)c1C(=O)c1ccccc1
29.9%,22.3%,–,CCc1c(C)sc(N)c1C(=O)c1cccc(Cl)c1
